Laboratory results as given in ChEMBL document CHEMBL2384906, “Biological activity, design, synthesis and structure activity relationship of some novel derivatives of curcumin containing sulfonamides” (Eur J Med Chem, 2013).
≈ marks a conversion by molar mass, not a printed value. Calls of active or inactive are those of the source. The calls are words filed in the database; no cut-off is given here.

Experiments:
Pseudomonas aeruginosa [1] = test: Antimicrobial activity against Pseudomonas aeruginosa ATCC 15499 assessed as diameter of inhibition zone at 40 uM after 24 hrs by Kirby -Baur disc diffusion method; assay type: functional; settings: ATCC 15499, 24 h, read-out: DIZ
Outline: (§1)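 Kirby-Bauer disc diffusion was used. Acetone stocks (160 µM) were serially doubled down to 80, 40 and 20 µM. 4 µL of each went onto 5 mm sterile paper discs, which were dried 30 min at 50 °C. Inoculum was 1.5 × 10⁸ CFU/mL diluted to 3 × 10² CFU/mL, and 50 µL was spread on Mueller-Hinton agar. After 24 h at 37 °C the inhibition-zone diameter was measured. Ciprofloxacin served as positive control.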

Salmonella typhi [2] = test: Antimicrobial activity against Salmonella typhi ATCC 23564 after 24 hrs by broth micro serial dilution method; assay type: functional, Salmonella enterica subsp. enterica serovar Typhi; settings: Salmonella enterica, ATCC 23564, 24 h
Curvularia lunata [3] = test: Antifungal activity against Curvularia lunata MTCC 581 assessed as zone of inhibition at 40 uM after 48 hrs by disc diffusion method; assay type: functional; settings: MTCC 581, 48 h, read-out: IZ
Outline: (§2)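 Spores from 4-day potato dextrose agar cultures, suspended in sterile water at 1.5 × 10⁵ CFU/mL. 0.2 mL was spread on potato dextrose agar. 5 mm filter-paper discs soaked with test compound were laid on the lawn. Incubation was 48 h at 28 °C, then the inhibition zone was measured in mm. Fluconazole was the positive control and acetone the negative control.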

Aspergillus flavus [4] = test: Antifungal activity against Aspergillus flavus MTCC 1021 assessed as zone of inhibition at 20 uM after 48 hrs by disc diffusion method; assay type: functional; outline: as §2
Bacillus cereus [5] = test: Antimicrobial activity against Bacillus cereus MTCC 7350 assessed as diameter of inhibition zone at 40 uM after 24 hrs by Kirby -Baur disc diffusion method; assay type: functional; settings: MTCC 7350, 24 h, read-out: DIZ; outline: as §1
Escherichia coli [6] = test: Antimicrobial activity against Escherichia coli ATCC 35218 assessed as diameter of inhibition zone at 80 uM after 24 hrs by Kirby -Baur disc diffusion method; assay type: functional; settings: ATCC 35218, 24 h, read-out: DIZ; outline: as §1
Aspergillus niger [7] = test: Antifungal activity against Aspergillus niger MTCC 1108 assessed as zone of inhibition at 80 uM after 48 hrs by disc diffusion method; assay type: functional; settings: MTCC 1108, 48 h, read-out: IZ; outline: as §2
Pseudomonas aeruginosa [8] = test: Antimicrobial activity against Pseudomonas aeruginosa ATCC 15499 after 24 hrs by broth micro serial dilution method; assay type: functional; settings: ATCC 15499, 24 h
Outline: (§3)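 This was broth microdilution in autoclaved Mueller-Hinton broth. 150 µL of compound per well was serially diluted […], and 50 µL of test organism was added. Plates were incubated 24 h at 37 °C and optical density was read.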

Escherichia coli [9] = test: Antimicrobial activity against Escherichia coli ATCC 35218 after 24 hrs by broth micro serial dilution method; assay type: functional; settings: ATCC 35218, 24 h; outline: as §3
HepG2 = test: Cytotoxicity against human HepG2 cells after 24 hrs by MTT assay; assay type: functional, cell-based
Outline: (§4)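 The MTT assay seeded 5 × 10⁴ cells per well and grew them 24 h in RPMI 1640 with compound at 2.5–200 µM. Medium without cells was the blank and adriamycin the positive control. MTT was added for 4 h at 37 °C, formazan was solubilised, and absorbance was read at 570 nm. IC50 is the concentration that cuts viability 50% against untreated cells.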

Staphylococcus aureus [10] = test: Antimicrobial activity against Staphylococcus aureus ATCC 11632 after 24 hrs by broth micro serial dilution method; assay type: functional; settings: ATCC 11632, 24 h; outline: as §3
HCT-116 = test: Cytotoxicity against human HCT116 cells after 24 hrs by MTT assay; assay type: functional, cell-based; outline: as §4
Escherichia coli [11] = test: Antimicrobial activity against Escherichia coli ATCC 35218 assessed as diameter of inhibition zone at 40 uM after 24 hrs by Kirby -Baur disc diffusion method; assay type: functional; settings: ATCC 35218, 24 h, read-out: DIZ; outline: as §1
Trichoderma viride [12] = test: Antifungal activity against Trichoderma viride MTCC 1107 after 48 hrs; assay type: functional; settings: MTCC 1107, 48 h
Curvularia lunata [13] = test: Antifungal activity against Curvularia lunata MTCC 581 assessed as zone of inhibition at 20 uM after 48 hrs by disc diffusion method; assay type: functional; settings: MTCC 581, 48 h, read-out: IZ; outline: as §2
Bacillus cereus [14] = test: Antimicrobial activity against Bacillus cereus MTCC 7350 after 24 hrs by broth micro serial dilution method; assay type: functional; settings: MTCC 7350, 24 h; outline: as §3
Aspergillus niger [15] = test: Antifungal activity against Aspergillus niger MTCC 1108 assessed as zone of inhibition at 40 uM after 48 hrs by disc diffusion method; assay type: functional; settings: MTCC 1108, 48 h, read-out: IZ; outline: as §2
Trichoderma viride [16] = test: Antifungal activity against Trichoderma viride MTCC 1107 assessed as zone of inhibition at 80 uM after 48 hrs by disc diffusion method; assay type: functional; settings: MTCC 1107, 48 h, read-out: IZ; outline: as §2
Salmonella typhi [17] = test: Antimicrobial activity against Salmonella typhi ATCC 23564 assessed as diameter of inhibition zone at 20 uM after 24 hrs by Kirby -Baur disc diffusion method; assay type: functional, Salmonella enterica subsp. enterica serovar Typhi; settings: Salmonella enterica, ATCC 23564, 24 h; read-out: DIZ
Bacillus cereus [18] = test: Antimicrobial activity against Bacillus cereus MTCC 7350 assessed as diameter of inhibition zone at 20 uM after 24 hrs by Kirby -Baur disc diffusion method; assay type: functional; settings: MTCC 7350, 24 h, read-out: DIZ; outline: as §1
Aspergillus flavus [19] = test: Antifungal activity against Aspergillus flavus MTCC 1021 assessed as zone of inhibition at 40 uM after 48 hrs by disc diffusion method; assay type: functional; settings: MTCC 1021, 48 h, read-out: IZ; outline: as §2
Aspergillus flavus [20] = test: Antifungal activity against Aspergillus flavus MTCC 1021 after 48 hrs; assay type: functional; settings: MTCC 1021, 48 h
Pseudomonas aeruginosa [21] = test: Antimicrobial activity against Pseudomonas aeruginosa ATCC 15499 assessed as diameter of inhibition zone at 80 uM after 24 hrs by Kirby -Baur disc diffusion method; assay type: functional; settings: ATCC 15499, 24 h, read-out: DIZ; outline: as §1
QG-56 = test: Cytotoxicity against human QG56 cells after 24 hrs by MTT assay; assay type: functional, cell-based; outline: as §4
Mus musculus = test: Antiinflammatory activity in mouse assessed as inhibition of carrageenan-induced increase in paw volume at 200 mg/kg administered 1 hr prior to carrageenan challenge measured after 3 hrs relative to control; assay type: functional
Outline: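 Mice were fasted 2 h and placed in groups of five. Controls received saline i.p. Phenylbutazone was given at 100 mg/kg i.p., curcumin at 200 mg/kg i.p., and derivatives at 200 mg/kg. After 1 h, 0.1 mL of 1% carrageenan in saline was injected subplantar into the right hind paw. Paw volume was followed by plethysmometer for 3 h, and % inhibition was calculated as (Vc − Vt)/Vc × 100.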

Bacillus cereus [22] = test: Antimicrobial activity against Bacillus cereus MTCC 7350 assessed as diameter of inhibition zone at 80 uM after 24 hrs by Kirby -Baur disc diffusion method; assay type: functional; settings: MTCC 7350, 24 h, read-out: DIZ; outline: as §1
Escherichia coli [23] = test: Antimicrobial activity against Escherichia coli ATCC 35218 assessed as diameter of inhibition zone at 20 uM after 24 hrs by Kirby -Baur disc diffusion method; assay type: functional; settings: ATCC 35218, 24 h, read-out: DIZ; outline: as §1
Salmonella typhi [24] = test: Antimicrobial activity against Salmonella typhi ATCC 23564 assessed as diameter of inhibition zone at 80 uM after 24 hrs by Kirby -Baur disc diffusion method; assay type: functional, Salmonella enterica subsp. enterica serovar Typhi; settings: Salmonella enterica, ATCC 23564, 24 h; read-out: DIZ
Aspergillus niger [25] = test: Antifungal activity against Aspergillus niger MTCC 1108 after 48 hrs; assay type: functional; settings: MTCC 1108, 48 h
Staphylococcus aureus [26] = test: Antimicrobial activity against Staphylococcus aureus ATCC 11632 assessed as diameter of inhibition zone at 80 uM after 24 hrs by Kirby -Baur disc diffusion method; assay type: functional; settings: ATCC 11632, 24 h, read-out: DIZ; outline: as §1
Aspergillus flavus [27] = test: Antifungal activity against Aspergillus flavus MTCC 1021 assessed as zone of inhibition at 80 uM after 48 hrs by disc diffusion method; assay type: functional; settings: MTCC 1021, 48 h, read-out: IZ; outline: as §2
Pseudomonas aeruginosa [28] = test: Antimicrobial activity against Pseudomonas aeruginosa ATCC 15499 assessed as diameter of inhibition zone at 20 uM after 24 hrs by Kirby -Baur disc diffusion method; assay type: functional; settings: ATCC 15499, 24 h, read-out: DIZ; outline: as §1
Staphylococcus aureus [29] = test: Antimicrobial activity against Staphylococcus aureus ATCC 11632 assessed as diameter of inhibition zone at 20 uM after 24 hrs by Kirby -Baur disc diffusion method; assay type: functional; settings: ATCC 11632, 24 h, read-out: DIZ; outline: as §1
HeLa = test: Cytotoxicity against human HeLa cells after 24 hrs by MTT assay; assay type: functional, cell-based; outline: as §4
Curvularia lunata [30] = test: Antifungal activity against Curvularia lunata MTCC 581 after 48 hrs; assay type: functional; settings: MTCC 581, 48 h
Staphylococcus aureus [31] = test: Antimicrobial activity against Staphylococcus aureus ATCC 11632 assessed as diameter of inhibition zone at 40 uM after 24 hrs by Kirby -Baur disc diffusion method; assay type: functional; settings: ATCC 11632, 24 h, read-out: DIZ; outline: as §1
Aspergillus niger [32] = test: Antifungal activity against Aspergillus niger MTCC 1108 assessed as zone of inhibition at 20 uM after 48 hrs by disc diffusion method; assay type: functional; outline: as §2
Curvularia lunata [33] = test: Antifungal activity against Curvularia lunata MTCC 581 assessed as zone of inhibition at 80 uM after 48 hrs by disc diffusion method; assay type: functional; settings: MTCC 581, 48 h, read-out: IZ; outline: as §2
Trichoderma viride [34] = test: Antifungal activity against Trichoderma viride MTCC 1107 assessed as zone of inhibition at 40 uM after 48 hrs by disc diffusion method; assay type: functional; settings: MTCC 1107, 48 h, read-out: IZ; outline: as §2
Trichoderma viride [35] = test: Antifungal activity against Trichoderma viride MTCC 1107 assessed as zone of inhibition at 20 uM after 48 hrs by disc diffusion method; assay type: functional; settings: MTCC 1107, 48 h, read-out: IZ; outline: as §2
Salmonella typhi [36] = test: Antimicrobial activity against Salmonella typhi ATCC 23564 assessed as diameter of inhibition zone at 40 uM after 24 hrs by Kirby -Baur disc diffusion method; assay type: functional, Salmonella enterica subsp. enterica serovar Typhi; settings: Salmonella enterica, ATCC 23564, 24 h; read-out: DIZ

COc1cc(/C=C/C(O)=C/C(/C=C/c2ccc(O)c(OC)c2)=N/c2ccc(S(=O)(=O)Nc3cc(C)on3)cc2)ccc1O
zone of inhibition at 40 µM (Pseudomonas aeruginosa [1]): 23 mm | MIC (Salmonella typhi [2]): 20 µM (≈ 12.1 µg/mL) | zone of inhibition at 40 µM (Curvularia lunata [3]): 10 mm | inhibition zone (IZ) (Aspergillus flavus [4]): inactive | zone of inhibition at 40 µM (Bacillus cereus [5]): 18 mm | zone of inhibition at 80 µM (Escherichia coli [6]): 27 mm | zone of inhibition at 80 µM (Aspergillus niger [7]): 12 mm | MIC (Pseudomonas aeruginosa [8]): 20 µM (≈ 12.1 µg/mL) | MIC (Escherichia coli [9]): 20 µM (≈ 12.1 µg/mL) | IC50 (HepG2): 25 µM | MIC (Staphylococcus aureus [10]): 20 µM (≈ 12.1 µg/mL) | IC50 (HCT-116): 25 µM | zone of inhibition at 40 µM (Escherichia coli [11]): 21 mm | MIC (Trichoderma viride [12]): 80 µM (≈ 48.3 µg/mL) | zone of inhibition at 20 µM (Curvularia lunata [13]): 9 mm | MIC (Bacillus cereus [14]): 20 µM (≈ 12.1 µg/mL) | zone of inhibition at 40 µM (Aspergillus niger [15]): 9 mm | zone of inhibition at 80 µM (Trichoderma viride [16]): 13 mm | zone of inhibition at 20 µM (Salmonella typhi [17]): 12 mm | zone of inhibition at 20 µM (Bacillus cereus [18]): 13 mm | zone of inhibition at 40 µM (Aspergillus flavus [19]): 9 mm | MIC (Aspergillus flavus [20]): > 80 µM | zone of inhibition at 80 µM (Pseudomonas aeruginosa [21]): 25 mm | IC50 (QG-56): 50 µM | inhibition in vivo at 200 mg/kg (Mus musculus): 33.8% | zone of inhibition at 80 µM (Bacillus cereus [22]): 21 mm | zone of inhibition at 20 µM (Escherichia coli [23]): 19 mm | zone of inhibition at 80 µM (Salmonella typhi [24]): 20 mm | MIC (Aspergillus niger [25]): 40 µM (≈ 24.1 µg/mL) | zone of inhibition at 80 µM (Staphylococcus aureus [26]): 24 mm | zone of inhibition at 80 µM (Aspergillus flavus [27]): 11 mm | zone of inhibition at 20 µM (Pseudomonas aeruginosa [28]): 17 mm | zone of inhibition at 20 µM (Staphylococcus aureus [29]): 17 mm | IC50 (HeLa): 50 µM | MIC (Curvularia lunata [30]): 80 µM (≈ 48.3 µg/mL) | zone of inhibition at 40 µM (Staphylococcus aureus [31]): 21 mm | inhibition zone (IZ) (Aspergillus niger [32]): inactive | zone of inhibition at 80 µM (Curvularia lunata [33]): 11 mm | zone of inhibition at 40 µM (Trichoderma viride [34]): 11 mm | zone of inhibition at 20 µM (Trichoderma viride [35]): 9 mm | zone of inhibition at 40 µM (Salmonella typhi [36]): 17 mm
